Residues, ends and D or L forms follow the SMILES beside them.
Tests used:
[1] = tested on: MDA-MB-453 cells; assay: Microinjection and time-lapse video microscopy, MDA-MB-453; assay type: cell-based; settings: microinjected 50 μM
[2] = tested on: GST–CtBP1 / His–CtBP1; assay: GST pull down assay; assay type: biochemical; settings: presence of NADH; 50 mM Tris–HCl pH 7.2 pull-down buffer
In short: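 Recombinant GST-CtBP1 and His-CtBP1 are expressed in E. coli and purified on glutathione or nickel resin, with 30 min 0.25 mM pyruvate on-resin to oxidize bound NADH. 10 mg mL−1 bacterial lysate blocks nonspecific binding.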

[3] = tested on: CtBP2 homodimerization (CtBP2 fused to 434 repressor); assay: CtBP2 reverse two-hybrid system; assay type: cell-based; settings: arabinose-induced peptide production; 50 μM IPTG; minimal (selective) media
[4] = tested on: CtBP1 homodimerization (CtBP1 fused to 434 repressor); assay: CtBP1 reverse two-hybrid system; assay type: cell-based; settings: for Target (homodimerization disrupted in RTHS): CtBP1 and CtBP2 RTHS, SICLOPPS; for Rank (top 3 CtBP1/CtBP2 inhibitors identified by SICLOPPS): ranked by drop spotting, CtBP1/CtBP2 RTHS
In short: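 E. coli reverse two-hybrid hosts carry SICLOPPS cyclic peptide library plasmids; only clones whose peptide disrupts CtBP homodimerization survive on selective media. For CtBP1, 104 surviving colonies were picked, and their plasmids were isolated and retransformed into the CtBP1 RTHS. For drop-spotting, 2.5 μL of serial cell dilutions go onto selective plates with and without […].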

[5] = molecular target: CtBP1 (His–CtBP1) (Homo sapiens, UniProt Q13363); assay: FRET-based CtBP1/NADH-binding assay
[6] = tested on: MCF-7 cells; assay: Microinjection and time-lapse video microscopy, MCF-7; assay type: cell-based
In short: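 MCF-7 cells are synchronized 48 h in 0.1% FCS, then released with 10% serum. At 20 h post-release, cells are microinjected in PBS with 70 kDa FITC-dextran (1 μg μL−1) plus peptide (50 μM) or GST-fusion protein (1 μg μL−1). Controls are FITC-dextran alone or non-injected cells. Time-lapse images every 30 min; first mitosis scored for abnormality and duration. Fisher's exact test.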

[7] = tested on: lactate dehydrogenase; assay: Lactate dehydrogenase activity; assay type: biochemical; settings: at concentrations of up to 100 μM
[8] = tested on: MCF-7 cells; assay: Time-lapse video microscopy, peptide in medium, MCF-7; assay type: cell-based
In short: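 Cell-penetrating peptide or TAT alone goes into the medium of asynchronous MCF-7 cultures, imaged by time-lapse microscopy every 30 min for 65 h. Each cell's first mitosis is scored for abnormality (prolonged rounding, failed cytokinesis, death), with time in mitosis per cell. Total cell number increase is taken over the first 48 h. Fisher's exact test; experiments repeated at least twice.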

[9] = tested on: breast cancer cells; settings: ref [31]; cited from earlier work
[10] = tested on: colon cancer cells; settings: ref [36]; cited from earlier work
[11] = tested on: CtBPs; settings: high concentrations of MTOB; ref [37]; cited from earlier work
[12] = tested on: His–CtBP1; assay: Size exclusion chromatography of His–CtBP1; assay type: biochemical; settings: increasing concentrations of NADH; Superdex 200, PBS
[13] = tested on: MCF-7 cells; assay: Micronuclei assay, MCF-7; assay type: cell-based; settings: up to 100 μM TAT; 48 h; >400 cells scored
In short: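 Peptides are added to the medium of asynchronous MCF-7 cultures, and cells are fixed after 48 h for micronuclei counting, with >400 cells scored per point. Data are mean ± SEM of triplicate wells from a representative of at least two independent experiments. One-way ANOVA with Tukey's post hoc test.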

[14] = tested on: CtBP1/CtBP2 dimerization (CFP–CtBP1, YFP–CtBP2) in COS-7 cells; assay: CtBP cellular compartmentalization assay; assay type: cell-based; settings: 100 μM
In short: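 COS-7 cells transfected with CFP–CtBP1 (pSCFP3A-based) and YFP–CtBP2 (pSYFP2-based) expression vectors. Test compound as TAT conjugate (100 μM) or 100 μM TAT added to medium. Expression and co-localization were imaged by fluorescence microscopy, and cells were scored by line analysis for cytoplasmic CFP–CtBP1, with cell numbers counted. Fisher's exact test on contingency tables versus TAT-treated cells.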

## CSCC[C@@H]1NC(=O)[C@H](CCCNC(=N)N)NC(=O)[C@H](C(C)C)NC(=O)[C@H](C(C)C)NC(=O)[C@H]([C@@H](C)O)NC(=O)[C@H](Cc2c[nH]c3ccccc23)NC(=O)CNC(=O)[C@H](CO)NC(=O)[C@H](Cc2ccc(O)cc2)NC1=O [CP61] (cyclo(GWTVVRMYS))
[1]; MDA-MB-453 (Fig. 8b)
  Length of time in mitosis (in words): did not affect the length of time MDA-MB-453 cells spent in mitosis
[1]; MDA-MB-453, P > 0.05 compared to control-injected
  Percentage of mitoses that were aberrant (in words): did not significantly affect the percentage of mitoses that were aberrant
[2]
  Disruption of NADH-dependent association between GST–CtBP1 and His–CtBP1: disrupted
[3]
  Survival on selective media / disruption of CtBP2 homodimerization: Restoration of growth with arabinose
[4]
  Target (homodimerization disrupted in RTHS): CtBP1/CtBP2
  Rank (top 3 CtBP1/CtBP2 inhibitors identified by SICLOPPS): 1
[4]; arabinose-induced peptide production, 50 μM IPTG, minimal (selective) media
  Survival on selective media / disruption of CtBP1 homodimerization: Restoration of growth with arabinose
[5]; excitation 285 nm, emission 425 nm, 300 nM His–CtBP1, room temperature
  Reduction of NADH-dependent FRET signal (CtBP1–NADH interaction): reduced upon addition of CP61, in a dose-dependent manner
[5]; maximum FRET signal at saturating NADH reduced in a CP61-dependent manner
  Mechanism of inhibition of NADH-binding: allosteric mechanism for inhibition of NADH-binding
[6]; microinjected 50 μM, MCF-7, control-injected 10.2%, P < 0.0001 (Fig. 8a)
  Mitoses that were aberrant: 50.8%
[6]; microinjected 50 μM, MCF-7, control-injected 1.9 h (Fig. 8b)
  Mean length of time in mitosis: 4 h
[7]
  Effect on activity of lactate dehydrogenase: no effect
[8]; in cells (discussion summary)
  Concentration inhibiting the cellular function of CtBPs: 50 µM

## CSCCC(=O)C(=O)O [MTOB, 2-keto-4-methylthiobutyrate]
[9]
  Repression of multiple CtBP-targeted genes: reverse the repression of multiple CtBP-targeted genes in breast cancer cells
[10]
  Repression of pro-apoptotic gene BIK: reverse the repression of the pro-apoptotic gene BIK in colon cancer cells
[11]
  Recruitment of CtBPs to target promoters: inhibiting the recruitment of CtBPs to target promoters

## NC(=O)C1=CN([C@@H]2O[C@H](COP(=O)(O)OP(=O)(O)OC[C@H]3O[C@@H](n4cnc5c(N)ncnc54)[C@H](O)[C@@H]3O)[C@@H](O)[C@H]2O)C=CC1 [NADH]
[12]
  Monomer to dimer shift of CtBP1: shifted to a peak corresponding to dimeric CtBP1 in a dose-dependent manner

## GRKKRRQRRRPPQ [TAT]
[13]
  Cells containing micronuclei: Approximately 7%
[14]
  Nuclear co-localization of CtBPs: showed the expected co-localization with YFP–CtBP2 in the nucleus
[8]; 50 μM, 48 hours
  Increase in cell numbers: 111%

## GST–CtBP^DD: construct encoding the central dimerization domain (110–359) of CtBP2
[6]; protein injected at 1 μg μL−1 in PBS, MCF-7 (Fig. 7e)
  Cells with aberrant mitosis phenotype: 45%
[6]; protein injected at 1 μg μL−1 in PBS, MCF-7 (Fig. 7f)
  Time in mitosis (in words): increased the time in mitosis, in line with that observed in CP61-treated cells

## SGW PLSTWY (head to tail) [CP68]
[4]
  Target (homodimerization disrupted in RTHS): CtBP1/CtBP2
  Rank (top 3 CtBP1/CtBP2 inhibitors identified by SICLOPPS): 2

## SGW RLIRLY (head to tail) [CP65]
[4]
  Target (homodimerization disrupted in RTHS): CtBP1/CtBP2
  Rank (top 3 CtBP1/CtBP2 inhibitors identified by SICLOPPS): 3

Reference: publication PMC6237275 (Chemical science, 2013)
